RanGTP-Impb inh = inhibitors of RanGTP-importin-beta interaction, primary screen, biochemical, FRET, CFP-Ran, YFP-importin-beta, homogeneous. inhibition, % (test concentration not listed). cell-free CFP-Ran/YFP-importin-beta FRET ratio. actives 1.1% (n = 300,000);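 active means more than half of the replicate wells show a fall in the fluorescence ratio signal beyond about 16%, limit read from the data, passing the limit was not always enough; inconclusive means exactly half of the replicate wells pass the set limit; inactive means fewer than half of replicates pass the limit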;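 further: 0% = DMSO wells and 100% = Ran loaded with GDP instead of GTP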
Runt-SMMHC FRET = inhibitors of human RUNX1 Runt domain binding to CBFb-SMMHC | Q01196+Q13951 | Cerulean-Runt/Venus-CBFb-SMMHC FRET ratio 530/480, 1 h | inhibition, % at 20 µM | actives 0.74% (n = 220,000);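 active means mean inhibition across duplicate retests at 20 µM reaching about 50%, limit read from the data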;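 further: 0% = DMSO wells and 100% = wells with excess untagged CBFb-SMMHC; inhibitors lower the FRET ratio by blocking Runt binding to CBFb-SMMHC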
Target sequence (Q01196 whole entry, looked up, the tested form may be a part): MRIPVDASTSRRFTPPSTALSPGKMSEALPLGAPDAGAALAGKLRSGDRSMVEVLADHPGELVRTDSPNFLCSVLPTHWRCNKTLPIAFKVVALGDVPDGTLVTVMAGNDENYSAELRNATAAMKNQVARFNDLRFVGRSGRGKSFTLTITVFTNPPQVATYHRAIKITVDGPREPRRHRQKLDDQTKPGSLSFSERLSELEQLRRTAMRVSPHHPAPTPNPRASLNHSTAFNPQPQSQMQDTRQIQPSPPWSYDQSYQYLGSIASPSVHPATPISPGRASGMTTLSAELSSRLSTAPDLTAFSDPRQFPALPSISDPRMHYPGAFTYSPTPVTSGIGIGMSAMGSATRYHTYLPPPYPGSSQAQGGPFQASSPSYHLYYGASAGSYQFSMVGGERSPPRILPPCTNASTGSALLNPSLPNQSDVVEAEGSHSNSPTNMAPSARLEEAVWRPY
Target sequence (Q13951 whole entry, looked up, the tested form may be a part): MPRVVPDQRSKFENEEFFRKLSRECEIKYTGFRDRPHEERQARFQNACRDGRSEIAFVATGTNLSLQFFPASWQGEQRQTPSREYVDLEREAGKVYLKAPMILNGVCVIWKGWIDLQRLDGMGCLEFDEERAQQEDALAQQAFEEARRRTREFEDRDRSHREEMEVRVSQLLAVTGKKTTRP
Pemphigus Ab inh = blocks pemphigus antibody binding to human desmoglein-3; P32926; DSG3-coupled beads, scFv-anti-DSG3-GFP binding, flow cytometry; stronger effect = lower value; binding (percent of control), % at 10 µM; actives 0.48% (n = 310,000);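 active means binding more than 3 SD below its plate's average and above zero; inconclusive means below that plate limit but binding exactly zero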;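 further: hits lower antibody fragment binding to DSG3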
Hck Nef HTS = blocks Nef-activated human Hck kinase. AID 463187. inhibition, % at 20 µM. actives 0.68% (n = 220,000). Recombinant Hck-YEEI plus Nef, Z-Lyte FRET kinase assay;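 active means Hck-Nef kinase inhibition above about 50%, limit read from the data; inactive means inhibition below that limit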;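 further: 0% = DMSO with Hck plus Nef and 100% = Hck alone without Nef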
Runt-CBFb FRET = Runt domain-CBFb interaction inhibition; Q01196+Q13951; Cerulean-Runt/Venus-CBFb FRET ratio 530/480, 1 h; inhibition, % at 20 µM; actives 0.46% (n = 220,000); AID 1496;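 active means inhibition over about 50% at 20 µM in the single-dose screen, limit read from the data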;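 further: 0% = DMSO wells and 100% = excess unlabeled CBFb competitor control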
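Assay system: Cerulean-Runt domain fusion protein, energy donor; Signal: fluorescence energy transfer, 422 nm excitation, 530/480 nm emission; Timing: 1 h compound exposure, room temperature; Control set: unlabeled CBFb; Medium: Tris buffer pH 7.5 with salts and BSA; Compound: single test concentration of 20 µM, 1% DMSO final; Probe or stimulus: Venus-CBFb 100 nM.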
p-CIP stab down = p/CIP protein destabilization; decrease of EGFP signal, % at 10 µM; actives 0.01% (n = 290,000); F442A p/CIP-EGFP cells, EGFP fluorescence, 16 h;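 active means EGFP signal decrease of at least 30% at 10 µM or well 3 SD below plate mean, unless failing retest; inactive means the rest, including hits failing retest or dose response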
Hck-Nef confirm = Hck-Nef kinase inhibition, confirmation | shares compounds with Hck Nef HTS | Recombinant Hck-YEEI:Nef, Z-Lyte FRET kinase assay | calls only at 10 µM | actives 28% (n = 1,300) | AID 463188;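 active means average inhibition of at least 50%, with Z-scores no higher than 3 in both the phospho-tyrosine peptide and fluorescence counterscreens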
Starred values were filed as active, the others as inactive; i = inactive; ? = inconclusive; · = not tested or not shown; + = active, no number. Most compounds without a hit are left out; they make up all but 2.1% or so of the library.

SMILES	RanGTP-Impb inh	Runt-SMMHC FRET	Pemphigus Ab inh	Hck Nef HTS	Runt-CBFb FRET	p-CIP stab down	Hck-Nef confirm
CCN1CCN(Cc2ccc(NC(=O)c3ccc(C)c(NC(=O)c4ccc5n[nH]nc5c4)c3)cc2C(F)(F)F)CC1	-2	1	105	76*	1	-4	+
CCOC(=O)CN(c1sc(C)c(C)c1C(=O)OCC)S(=O)(=O)c1ccc(C)cc1	·	·	111	·	·	·	·
O=c1[nH]c(-c2ccc3c(c2)OCO3)nc2c1sc(=S)n2-c1ccccc1	1	1	98	61*	19	-1	i
Cc1ccc(NC(=O)CSc2ncc(S(=O)(=O)c3ccccc3)c(=O)[nH]2)cc1C	1	-5	110	2	2	-8	·
CCOC(=O)c1cnc2ccc(OCC)cc2c1N1CCN(c2ccccc2OC)CC1	4	0	101	77*	-14	-19	+
O=C(Oc1ccc2ccc(=O)oc2c1)C1CCCCC1	4	48	·	67*	30	0	i
CNc1ccc(Br)cc(C(=O)/C=C/c2cccc(Cl)c2Cl)c1=O	·	-15	91	51*	13	-10	i
Cc1cccc(NC(=O)c2cc3cc([N+](=O)[O-])ccc3s2)n1	?	-4	104	51*	-3	-13	i
CCOc1cc(/C=C2\SC(=S)N(C(C(=O)O)c3ccccc3)C2=O)ccc1O (configuration not stated)	-19	-162	101	63*	-47	-119	i
COc1ccc(S(=O)(=O)N2CCN(c3ccc(F)cc3)CC2)cc1C(=O)N1CCOCC1	?	·	92	·	·	-12	·
N#Cc1c(-c2ccccc2Cl)c2c([nH]c1=O)-c1ccccc1OC2	131*	82*	96	146*	95*	-6	i
N#C/C(=C\c1ccc(OC(=O)c2ccc(Cl)s2)cc1)c1nc2ccccc2[nH]1	2	-66	·	56*	-60	-11	+
O=C(Nc1c[nH]c(=O)[nH]c1=O)c1ccc2c(c1)C(=O)N(c1cccc([N+](=O)[O-])c1)C2=O	7	-8	94	94*	-2	-6	+
COC(=O)CS(=O)(=O)c1ccsc1C(=O)Nc1ccc(F)cc1	-2	6	97	13	1	-9	·
COc1ccc(CCn2c(O)cc3nn(-c4nc5ccccc5s4)c(=O)c-3c2C)cc1	5	-16	·	68*	-3	-12	·
CCc1ccc(CN2CCC(n3nccc3NC(=O)c3ccccc3Cl)CC2)cc1	4	·	101	·	·	-4	·
COc1ccc(C(=O)Nc2cccc(-c3cc4ccccc4oc3=O)c2)cc1[N+](=O)[O-]	·	-6	89	96*	-5	-1	+
O=C(Nc1nc2ccc(S(=O)(=O)N3CCCC3)cc2s1)c1ccccn1	10	3	99	57*	-1	3	i
Cc1ccccc1/C=N/Nc1ncnc2nc[nH]c12	1	1	109	75*	-1	3	+
COc1ccc2nc(C)cc(SCC(=O)N/N=C/c3cccc4ccccc34)c2c1	3	-11	94	91*	-4	4	i
CC1(C)OC(=O)C(=Cc2ccc(-c3ccc(Cl)c(C(=O)O)c3)o2)C(=O)O1	-2	7	83	77*	12	-6	i
CN(C)S(=O)(=O)c1ccc2nnn(O)c2c1	-5	1	98	-19	0	-6	·
Cc1cc(NC(=O)c2cccs2)n(-c2nc3ccccc3[nH]2)n1	1	-3	89	85*	-1	-25	i
Cc1cc(=O)[nH]c(/N=C(\N)Nc2ccc(Oc3ccccc3)cc2)n1	1	0	85	52*	0	-7	i
Cc1ccc(Oc2nc3ccccn3c(=O)c2/C=C(\C#N)C(=O)NC2CCS(=O)(=O)C2)c(C)c1 (configuration not stated)	?	·	105	·	·	-4	·
SMILES	RanGTP-Impb inh	Runt-SMMHC FRET	Pemphigus Ab inh	Hck Nef HTS	Runt-CBFb FRET	p-CIP stab down	Hck-Nef confirm
COc1c(O)cc2oc(-c3ccc(O)cc3)cc(=O)c2c1O	13	1	106	91*	3	-2	+
Cc1nn(C)c(C(=O)NNC(=O)NC2CCCCC2)c1Cl	2	·	113	·	·	-3	·
S=c1[nH]nc(-c2cccc(Cl)c2)n1/N=C/c1ccc(-c2ccccc2Br)o1	?	2	91	58*	1	0	i
O=C(c1ccco1)N1CCN(Cc2nnc(-c3cccc(Cl)c3)o2)CC1	0	·	99	·	·	11	·
Cc1cccn2c(=O)c3cc(C(=O)NCCc4ccccc4)c(=N)n(CCCn4ccnc4)c3nc12	178*	82*	105	61*	9	2	·
CC(=O)NS(=O)(=O)c1ccc(NC(=O)c2cc(-c3ccc(C)c(C)c3)nc3ccccc23)cc1	0	-7	109	52*	0	-16	+
CN(Cc1ccccc1)S(=O)(=O)c1ccc(C(=O)Nc2nnc(C3CC3)o2)cc1	3	0	58*	0	-3	-6	·
O=C(Nc1cnn(C23CC4CC(CC(C4)C2)C3)c1)c1cnn2c(C(F)(F)F)cc(-c3ccco3)nc12	?	-7	100	81*	-6	-6	+
Cc1ccc(C(O)(C(=O)NNc2ccc3ccccc3n2)c2ccc(C)cc2)cc1	2	4	101	1	2	3	·
O=c1c(O)cccc2cc(O)c(O)c(O)c12	?	-4	33*	65*	24	0	+
COc1ccc2nc(NC(=O)CSc3nnnn3C)sc2c1	3	-3	-8.1*	13	-1	-3	·
CC(=O)c1cc(CN2CCC(n3nccc3NC(=O)c3ccccc3)CC2)cs1	2	·	104	·	·	5	·
O=C(O)C(C1CCCCC1)C1(O)CCCC1 (configuration not stated)	·	·	134	·	·	·	·
COc1ccccc1N=c1oc2cc(O)ccc2cc1C(=O)NCC1CCCO1 (configuration not stated)	174*	-10	·	72*	43	-4	·
Cc1cc(NC(=O)c2sccc2C)n(-c2nc3ccccc3[nH]2)n1	3	-1	98	26	0	-4	·
Cc1cc(SCC(=O)OCC(=O)c2c(N)n(C)c(=O)n(C)c2=O)c(C)cc1Br	1	-2	·	55*	-3	4	i
Cc1cc(C)c(Nc2cc(S(=O)(=O)O)c(N)c3c2C(=O)c2ccccc2C3=O)c(C)c1	·	-9	91	84*	3	-6	+
CCCCOc1ccccc1C(=O)NCC(=O)O	9	2	98	-3	0	-11	·
CN=c1scc(-c2c[nH]c3ccccc23)n1C	·	3	103	27	0	-10	·
O=c1cc(C(F)(F)F)nc(-c2cccnc2)[nH]1	-2	0	102	20	0	-7	·

Screening data: PubChem BioAssay, several laboratories
